Assay results from BindingDB's records for doi:10.1016/j.bmc.2008.10.090 (Virginia Polytechnic Institute and State University, 2009).

Legend:
[1] = molecular target: T1, Dual specificity protein phosphatase 6 (Rattus norvegicus, UniProt Q64346); experiment: Inhibition of histidine-tagged rat recombinant MKP3 catalytic domain expressed in Escherichia coli BL21(DE3)
T1 sequence (Q64346 whole entry): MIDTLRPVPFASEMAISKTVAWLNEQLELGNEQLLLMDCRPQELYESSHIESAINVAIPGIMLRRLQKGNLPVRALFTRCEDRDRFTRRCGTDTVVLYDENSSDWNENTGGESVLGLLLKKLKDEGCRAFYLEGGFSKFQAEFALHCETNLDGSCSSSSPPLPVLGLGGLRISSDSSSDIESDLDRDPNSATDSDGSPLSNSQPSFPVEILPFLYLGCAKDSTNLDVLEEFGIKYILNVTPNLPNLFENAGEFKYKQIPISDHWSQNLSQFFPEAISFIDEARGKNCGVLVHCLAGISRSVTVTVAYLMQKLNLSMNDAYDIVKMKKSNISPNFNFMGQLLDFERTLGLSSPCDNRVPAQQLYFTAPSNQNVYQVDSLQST
How it was run: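 Recombinant MKP-3 was expressed from a bacterial plasmid. Phosphatase activity was read from O-methyl fluorescein phosphate hydrolysis in a 25 μL final mixture, incubated 20 or 60 min at ambient temperature. Product fluorescence was read at excitation 485 nm and emission 530 nm. IC50 came from at least six inhibitor concentrations.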

[2] = molecular target: T2, Dual specificity protein phosphatase 1 (Mus musculus, UniProt P28563); experiment: Inhibition of histidine-tagged mouse MKP1 catalytic domain expressed in […]
T2 sequence (P28563 whole entry): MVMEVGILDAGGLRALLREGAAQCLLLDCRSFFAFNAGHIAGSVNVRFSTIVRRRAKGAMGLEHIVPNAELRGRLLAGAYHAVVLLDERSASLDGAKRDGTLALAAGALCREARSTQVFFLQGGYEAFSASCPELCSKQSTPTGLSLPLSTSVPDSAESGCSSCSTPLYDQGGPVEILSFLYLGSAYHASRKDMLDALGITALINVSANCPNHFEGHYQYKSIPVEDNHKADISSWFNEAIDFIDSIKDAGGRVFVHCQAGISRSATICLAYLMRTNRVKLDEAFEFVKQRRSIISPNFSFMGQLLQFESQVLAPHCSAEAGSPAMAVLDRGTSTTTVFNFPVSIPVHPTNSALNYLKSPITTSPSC

[3] = molecular target: T3, M-phase inducer phosphatase 2 (Homo sapiens, UniProt P30305); experiment: Inhibition of histidine-tagged human recombinant Cdc25B catalytic domain expressed in Escherichia coli
T3 sequence (P30305 whole entry): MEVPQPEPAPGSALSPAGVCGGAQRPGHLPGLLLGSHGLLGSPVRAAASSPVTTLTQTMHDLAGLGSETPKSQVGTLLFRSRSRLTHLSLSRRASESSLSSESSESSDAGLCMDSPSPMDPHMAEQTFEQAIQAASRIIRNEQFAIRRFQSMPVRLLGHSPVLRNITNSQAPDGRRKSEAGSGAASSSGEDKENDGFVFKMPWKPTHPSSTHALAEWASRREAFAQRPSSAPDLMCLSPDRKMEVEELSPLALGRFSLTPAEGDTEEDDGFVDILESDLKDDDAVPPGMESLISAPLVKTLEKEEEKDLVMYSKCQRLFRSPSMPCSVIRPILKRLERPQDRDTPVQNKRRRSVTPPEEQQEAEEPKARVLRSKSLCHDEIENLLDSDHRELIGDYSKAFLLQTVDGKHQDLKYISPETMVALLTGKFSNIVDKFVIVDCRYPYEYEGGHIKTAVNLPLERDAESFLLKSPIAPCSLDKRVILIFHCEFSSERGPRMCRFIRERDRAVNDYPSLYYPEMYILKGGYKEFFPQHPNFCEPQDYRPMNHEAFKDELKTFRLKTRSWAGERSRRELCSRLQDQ

Measured: IC50

Cc1c(NCC=O)c(O)c2ccccc2c1O [2-(2-hydroxyethylamino)-3-methylnaphthalene-1,4-dione]
> 50 µM: all assays above

O=CCNc1cc(O)c2ccccc2c1O [2-(2-hydroxyethylamino)naphthalene-1,4-dione]
> 50 µM: all assays above
